Assay results reported in ChEMBL document CHEMBL1138359, “Syntheses of nicotinamide riboside and derivatives: effective agents for increasing nicotinamide adenine dinucleotide concentrations in mammalian cells” (J Med Chem, 2007).

Tests used:
[1] = Cell viability in mouse AB1 cells at 750 uM after 48 hrs by MTT assay relative to control; type: cell-based; conditions: read-out: Activity
Outline: (§1)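 Cells grown 24 h, then exposed to 750 µM compound for 48 h. Viability read by MTT assay and given as % of untreated control. Duplicate experiments.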

[2] = Cell viability in HEK293 cells at 750 uM after 48 hrs by MTT assay relative to control; type: cell-based; conditions: human, read-out: Activity; outline: as §1
[3] = Cell viability in mouse Neuro 2a cells at 750 uM after 48 hrs by MTT assay relative to control; type: cell-based, N2a; conditions: read-out: Activity; outline: as §1
[4] = test system: HEK293; assay: Cytotoxicity against HEK293 cells; type: cell-based; conditions: human
[5] = test system: HEK293; assay: Increase in NAD+ concentration in HEK293 cells at 750 uM after 24 hrs by isotope-dilution technique; type: functional, Homo sapiens
[6] = Cytotoxicity against mouse Neuro 2a cells; type: cell-based; conditions: n2a
[7] = Cytotoxicity against mouse AB1 cells; type: cell-based
[8] = Increase in NAD+ concentration in mouse AB1 cells at 750 uM after 24 hrs by isotope-dilution technique; type: functional
[9] = Increase in NAD+ concentration in mouse Neuro 2a cells at 750 uM after 24 hrs by isotope-dilution technique; type: functional, N2a
[10] = test system: HEK293; assay: Increase in NAD+ concentration in HEK293 cells at 670 uM after 24 hrs by isotope-dilution technique relative to control; type: functional, Homo sapiens
Outline: (§2)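 Cells exposed to 670 µM compound for 24 h. NAD+ was then quantified by an MS-based isotope-dilution method using an 18O standard and expressed relative to untreated controls. All cell experiments were run in duplicate.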

[11] = Increase in NAD+ concentration in mouse Neuro 2a cells at 670 uM after 24 hrs by isotope-dilution technique relative to control; type: functional, N2a; outline: as §2
[12] = Increase in NAD+ concentration in mouse AB1 cells at 670 uM after 24 hrs by isotope-dilution technique relative to control; type: functional; outline: as §2

With `CCOC(=O)c1ccc[n+]([C@@H]2O[C@H](CO)[C@@H](O)[C@H]2O)c1` the viability at 48 h, 750 µM [1] was 103%, the viability at 48 h, 750 µM [2] was 92% and the viability at 48 h, 750 µM [3] was 169%.

For `CN(C)C(=O)c1ccc[n+]([C@@H]2O[C@H](CO)[C@@H](O)[C@H]2O)c1`, the viability at 48 h, 750 µM [1] was 132%, the viability at 48 h, 750 µM [2] was 78% and the viability at 48 h, 750 µM [3] was 35%.

For `C=CCNC(=O)c1ccc[n+]([C@@H]2O[C@H](CO)[C@@H](O)[C@H]2O)c1`, the viability at 48 h, 750 µM [1] was 57%, the viability at 48 h, 750 µM [2] was 78% and the viability at 48 h, 750 µM [3] was 80%.

For `COC(=O)c1ccc[n+]([C@@H]2O[C@H](CO)[C@@H](O)[C@H]2O)c1`, the viability at 48 h, 750 µM [1] was 125%, the viability at 48 h, 750 µM [2] was 94% and the viability at 48 h, 750 µM [3] was 76%.

`O=C(NCCO)c1ccc[n+]([C@@H]2O[C@H](CO)[C@@H](O)[C@H]2O)c1` showed a viability at 48 h, 750 µM [1] of 101%, a viability at 48 h, 750 µM [2] of 77% and a viability at 48 h, 750 µM [3] of 51%.

`CNC(=O)c1ccc[n+]([C@@H]2O[C@H](CO)[C@@H](O)[C@H]2O)c1` gave a viability at 48 h, 750 µM [1] of 79%, a viability at 48 h, 750 µM [2] of 72% and a viability at 48 h, 750 µM [3] of 76%.

With `CCOC(=O)c1ccc[n+]([C@@H]2O[C@H](COC(C)=O)[C@@H](OC(C)=O)[C@H]2OC(C)=O)c1` the Activity [4] was “Non-toxic”, the Activity [5] was 160% and the Activity [6] was “Non-toxic”. The Activity [7] was “Non-toxic”, the Activity [8] was 130% and the Activity [9] was 260%.

Work on `O=C(O)c1ccc[n+]([C@@H]2O[C@H](CO)[C@@H](O)[C@H]2O)c1` yielded a viability at 48 h, 750 µM [1] of 111%, an Activity [10] of 1.9% and a viability at 48 h, 750 µM [2] of 92%. For the same molecule, the Activity [11] was 1.7%, the viability at 48 h, 750 µM [3] was 125% and the Activity [12] was 1.5%.

Work on `CCNC(=O)c1ccc[n+]([C@@H]2O[C@H](CO)[C@@H](O)[C@H]2O)c1` yielded a viability at 48 h, 750 µM [1] of 57%, a viability at 48 h, 750 µM [2] of 48% and a viability at 48 h, 750 µM [3] of 38%.

With `NC(=O)c1ccc[n+]([C@@H]2O[C@H](CO)[C@@H](O)[C@H]2O)c1` [NICOTINAMIDE RIBOSIDE] the viability at 48 h, 750 µM [1] was 123%, the viability at 48 h, 750 µM [2] was 111% and the viability at 48 h, 750 µM [3] was 107%.
